{"source": "paper PMC3958936", "about": "(Bioorganic & medicinal chemistry, 2013)", "key": {"IL-2 reporter gene": {"test_system": "IL-2 reporter gene", "details": "Jurkat T cells; data previously reported; ref Romo et al.[29]; cited from earlier work"}, "SK-MEL2": {"test_system": "SK-MEL2", "assay": "Proliferation assay on SK-MEL2 cultured with reduced serum, 5% FBS", "assay_type": "cell-based", "details": "5% FBS versus 10% FBS"}, "DNA polymerases α and β": {"test_system": "DNA polymerases α and β", "details": "read-out: IC50, DNA polymerases α and β; direct in vitro inhibition; cited from earlier work"}, "[1]": {"test_system": "HeLa, RKO, HaCaT, Jurkat T, BAEC", "assay": "Cell proliferation assays, first generation, statements pooled over cell lines", "assay_type": "cell-based", "details": "for anti-proliferative IC50 values, in words: first generation protocol, cell lines tested"}, "[2]": {"test_system": "xenograft mouse models, melanoma models", "details": "several xenograft mouse models; cited from earlier work"}, "[3]": {"test_system": "immortalized mouse embryonic fibroblasts (MEFs)", "assay_type": "cell-based", "details": "for IC50: Mus musculus, Fibroblast, read-out: estimated IC50, MEFs; for fold loss in activity in MEFs compared with cancer cell lines: estimated"}, "cancer cell lines": {"test_system": "cancer cell lines", "details": "cell culture, variety of cancer cell lines; cited from earlier work"}, "SK-MEL2 melanoma cells": {"test_system": "SK-MEL2 melanoma cells", "assay": "MTT cell proliferation assay, second-generation analogs, SK-MEL2", "assay_type": "cell-based", "details": "versus DMDAPatA (2)", "how_it_was_run": "(§1)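 HeLa and SK-MEL2 cells were grown in DMEM, Jurkat T cells in RPMI 1640, each with 10% FBS and pen-strep at 37 °C, 5% CO2. Adherent lines were seeded at 2000 cells/well and allowed to recover overnight; Jurkat were seeded at 5000 cells/well with no recovery. Compound was given in 0.1% DMSO final for 72 h, then MTT read-out.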"}, "Jurkat T cells": {"test_system": "Jurkat T cells", "assay": "MTT cell proliferation assay, second-generation analogs, Jurkat T", "assay_type": "cell-based, human", "details": "versus DMDAPatA (2)", "how_it_was_run": "as §1"}, "[4]": {"test_system": "HeLa, Jurkat T cells, and SK-MEL2", "assay": "MTT cell proliferation assays, statements pooled over all three cell lines", "assay_type": "cell-based", "details": "for cell proliferation inhibition activity, in words: all cell lines tested"}, "[5]": {"test_system": "cap-dependent (eIF4AI/II-dependent) translation", "assay": "In vitro translation assay in rabbit reticulocyte lysate, cap-dependent cistron", "assay_type": "biochemical", "details": "for fold loss of activity in in vitro translation assay: versus DMDAPatA (2)", "how_it_was_run": "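Bicistronic reporter mRNA (cap-dependent firefly cistron; HCV IRES-driven Renilla cistron) was SP6-transcribed from linearized plasmid and purified. 200 ng RNA was translated in 20 μl rabbit reticulocyte lysate reactions with 70 mM KCl, 2 mM DTT and RNasin. Compound in DMSO was added at 5% (v/v) final. Reactions ran 1.5 h at 30 °C, then dual-luciferase read-out. Duplicates; 4 independent assays; IC50 by curve fitting, averaged.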"}, "HeLa": {"test_system": "HeLa", "assay": "MTT cell proliferation assay, second-generation analogs, HeLa", "assay_type": "cell-based, human", "details": "versus DMDAPatA (2)", "how_it_was_run": "as §1"}}, "data": [{"smiles": "CC(/C=C/C(C)=C/[C@@H]1Cc2nc(cs2)CCCCC(=O)O[C@@H](C)C/C(C)=C/C=C\\C(=O)O1)=C\\CN(C)C", "note": "[Compound 2, C5-des-methyl, C3-des-amino pateamine A]", "values": [{"measurement": "IC50 (nM) IL-2 reporter gene assay", "setting": "IL-2 reporter gene", "result": "sub-nanomolar"}, {"measurement": "fold reduced anti-proliferative activity under 5% FBS", "setting": "SK-MEL2", "result": "roughly 2 fold"}, {"measurement": "IC50", "setting": "DNA polymerases α and β", "result": "3 to 19", "unit": "µM"}, {"measurement": "fold lower activity than PatA in cell proliferation assays", "setting": "[1]; DMDAPatA versus PatA", "result": "roughly 10 fold"}, {"measurement": "anti-proliferative IC50 values, in words", "setting": "[1]", "result": "single-digit nanomolar"}, {"measurement": "anticancer activity in xenograft mouse models", "setting": "[2]", "result": "potent anticancer activity in several xenograft mouse models with especially significant regressions in melanoma models"}, {"measurement": "IC50", "setting": "[3]", "result": "> 50", "unit": "nM"}, {"measurement": "fold loss in activity in MEFs compared with cancer cell lines", "setting": "[3]", "result": "roughly 5 fold"}, {"measurement": "anti-proliferative IC50 values in cancer cell lines, in words", "setting": "cancer cell lines", "result": "approximately single-digit nanomolar"}]}, {"smiles": "C/C(Br)=C\\[C@@H]1Cc2nc(cs2)CCCCC(=O)O[C@@H](C)C/C(C)=C/C=C\\C(=O)O1", "note": "[Compound 5]", "values": [{"measurement": "fold loss of activity in SK-MEL2 cells", "setting": "SK-MEL2 melanoma cells", "result": "≥ 700", "unit": "fold"}, {"measurement": "fold loss of activity in Jurkat T cells", "setting": "Jurkat T cells", "result": "≥ 700", "unit": "fold"}]}, {"smiles": "C/C(Br)=C\\[C@@H]1Cc2nc(cs2)CCCCC(=O)O[C@@H](C)C/C(C)=C/C=C/C(=O)O1", "note": "[Compound 6]", "values": [{"measurement": "cell proliferation inhibition activity, in words", "setting": "[4]", "result": "inactive"}]}, {"smiles": "CC(/C=C/C(C)=C/[C@@H]1Cc2nc(cs2)CCCCC(=O)O[C@@H](C)C/C(C)=C/C=C\\C(=O)O1)=C\\CN1CCOCC1", "note": "[Compound 9b]", "values": [{"measurement": "fold loss of activity in SK-MEL2 cells", "setting": "SK-MEL2 melanoma cells", "result": "approximately 25 fold"}, {"measurement": "fold loss of activity in in vitro translation assay", "setting": "[5]", "result": "roughly 3 fold"}, {"measurement": "fold loss of activity in HeLa cells", "setting": "HeLa", "result": "greater than 400 fold"}, {"measurement": "fold increase of activity under 5% FBS", "setting": "SK-MEL2", "result": "roughly 2 fold"}, {"measurement": "fold loss of activity in Jurkat T cells", "setting": "Jurkat T cells", "result": "at least 700 fold"}, {"measurement": "IC50", "setting": "[3]", "result": "> 2000", "unit": "nM"}, {"measurement": "fold loss in activity in MEFs compared with cancer cell lines", "setting": "[3]", "result": "roughly 5 fold"}]}, {"smiles": "CC(/C=C/C(C)=C/[C@@H]1Cc2nc(cs2)CCCCC(=O)O[C@@H](C)C/C(C)=C/C=C\\C(=O)O1)=C\\CN1CCCC1", "note": "[Compound 9c]", "values": [{"measurement": "fold loss of activity in all cell lines", "setting": "[4]; versus DMDAPatA (2), HeLa, SK-MEL2, Jurkat T", "result": "~2", "unit": "fold"}, {"measurement": "fold loss of activity in in vitro translation assay", "setting": "[5]", "result": 2, "unit": "fold"}, {"measurement": "IC50", "setting": "[3]", "result": "> 100", "unit": "nM"}]}, {"smiles": "CC(/C=C/C=C/CO)=C\\[C@@H]1Cc2nc(cs2)CCCCC(=O)O[C@@H](C)C/C(C)=C/C=C\\C(=O)O1", "note": "[Compound 9e]", "values": [{"measurement": "IC50 (nM) cap-dependent translation inhibition", "setting": "[5]; rabbit reticulocyte lysate, 30 °C, 1.5 h, ± 1 standard deviation, N.E. = no effect up to concentration (nM) in parentheses", "result": "a degree of activity at high concentration"}]}, {"smiles": "CC(/C=C/C(C)=C/[C@@H]1Cc2nc(cs2)CCCCC(=O)O[C@@H](C)C/C(C)=C/C#CC(=O)O1)=C\\CN(C)C", "note": "[Compound 10a]", "values": [{"measurement": "cell proliferation inhibition activity, in words", "setting": "[4]", "result": "no effect was observed"}]}, {"smiles": "COCCC/C=C/C(C)=C/[C@@H]1Cc2nc(cs2)CCCCC(=O)O[C@@H](C)C/C(C)=C/C#CC(=O)O1", "note": "[Compound 10f]", "values": [{"measurement": "cell proliferation inhibition activity, in words", "setting": "[4]", "result": "did not demonstrate any significant cell proliferation inhibition activity"}]}, {"smiles": "CC(/C=C/CCCO)=C\\[C@@H]1Cc2nc(cs2)CCCCC(=O)O[C@@H](C)C/C(C)=C/C#CC(=O)O1", "note": "[Compound 10g]", "values": [{"measurement": "cell proliferation inhibition activity, in words", "setting": "[4]", "result": "did not demonstrate any significant cell proliferation inhibition activity"}]}, {"smiles": "CC(/C=C/C(C)=C/[C@@H]1Cc2nc(cs2)[C@@H](C)C[C@@H](N)CC(=O)O[C@@H](C)C/C(C)=C/C=C\\C(=O)O1)=C\\CN(C)C", "note": "[PatA (1), pateamine A, reference compound]", "values": [{"measurement": "anti-proliferative IC50 values, in words", "setting": "[1]", "result": "sub-nanomolar"}, {"measurement": "anti-proliferative IC50 values in cancer cell lines, in words", "setting": "cancer cell lines", "result": "sub-nanomolar range"}]}]}
